Results on eleven compounds are retold here after ChEMBL document CHEMBL4190334, “Evaluation of Oxetan-3-ol, Thietan-3-ol, and Derivatives Thereof as Bioisosteres of the Carboxylic Acid Functional Group” (ACS Med Chem Lett, 2017).

In data set [1] the target is T1, Polyunsaturated fatty acid 5-lipoxygenase (Rattus norvegicus, UniProt P12527).
T1 sequence (P12527 whole entry): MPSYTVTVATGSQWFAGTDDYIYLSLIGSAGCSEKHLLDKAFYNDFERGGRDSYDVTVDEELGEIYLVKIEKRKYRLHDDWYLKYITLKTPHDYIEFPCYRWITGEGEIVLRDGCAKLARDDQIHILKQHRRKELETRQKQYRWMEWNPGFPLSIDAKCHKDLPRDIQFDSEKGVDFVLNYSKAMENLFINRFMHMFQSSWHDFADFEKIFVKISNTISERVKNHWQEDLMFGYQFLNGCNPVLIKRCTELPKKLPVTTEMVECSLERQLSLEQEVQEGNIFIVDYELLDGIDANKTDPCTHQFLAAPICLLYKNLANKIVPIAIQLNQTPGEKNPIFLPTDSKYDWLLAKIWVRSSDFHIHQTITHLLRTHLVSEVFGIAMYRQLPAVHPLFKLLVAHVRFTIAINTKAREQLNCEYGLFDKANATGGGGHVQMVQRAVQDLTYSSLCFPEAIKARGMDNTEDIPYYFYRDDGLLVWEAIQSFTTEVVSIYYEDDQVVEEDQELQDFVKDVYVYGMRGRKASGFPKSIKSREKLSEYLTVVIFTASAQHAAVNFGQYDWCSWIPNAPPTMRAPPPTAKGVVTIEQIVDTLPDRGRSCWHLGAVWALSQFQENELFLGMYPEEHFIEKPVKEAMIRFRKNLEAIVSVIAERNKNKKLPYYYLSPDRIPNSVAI
Put plainly: Inhibition of 5-LOX in RBL1 cells assessed as reduction in LTB4 production using A23187-induced arachidonic acid as substrate preincubated for 2 hrs followed by A23187 addition measured after 15 mins by LC-MS/MS analysis. The format is cell-based. Put shortly:
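RBL-1 cells incubated 2 h with test compound at several concentrations, then A23187 (12 μM) added for 15 min to trigger arachidonic acid release; LTB4 in culture supernatant quantified by LC–MS/MS. Triplicate samples per concentration; IC50 with 95% confidence interval from sigmoidal curve fit.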

For another data set, the target named is T2, Cyclooxygenase (Rattus norvegicus, UniProt P35355+Q63921).
T2 sequence (P35355 whole entry): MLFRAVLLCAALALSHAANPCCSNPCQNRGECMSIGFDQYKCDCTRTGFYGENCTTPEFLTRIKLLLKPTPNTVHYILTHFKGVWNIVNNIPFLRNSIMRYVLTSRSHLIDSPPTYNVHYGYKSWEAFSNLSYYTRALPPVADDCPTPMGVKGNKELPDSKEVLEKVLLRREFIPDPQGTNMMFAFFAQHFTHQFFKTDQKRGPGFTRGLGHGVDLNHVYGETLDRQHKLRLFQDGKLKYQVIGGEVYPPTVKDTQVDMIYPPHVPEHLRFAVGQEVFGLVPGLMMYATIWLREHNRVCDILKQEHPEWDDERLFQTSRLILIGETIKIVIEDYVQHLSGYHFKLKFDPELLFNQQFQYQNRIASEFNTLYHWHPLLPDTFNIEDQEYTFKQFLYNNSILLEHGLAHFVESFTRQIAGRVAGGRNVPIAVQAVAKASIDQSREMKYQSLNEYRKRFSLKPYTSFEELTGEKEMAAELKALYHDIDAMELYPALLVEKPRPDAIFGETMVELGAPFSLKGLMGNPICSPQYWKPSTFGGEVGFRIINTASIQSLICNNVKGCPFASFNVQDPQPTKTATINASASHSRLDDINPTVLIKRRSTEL
T2 sequence (Q63921 whole entry): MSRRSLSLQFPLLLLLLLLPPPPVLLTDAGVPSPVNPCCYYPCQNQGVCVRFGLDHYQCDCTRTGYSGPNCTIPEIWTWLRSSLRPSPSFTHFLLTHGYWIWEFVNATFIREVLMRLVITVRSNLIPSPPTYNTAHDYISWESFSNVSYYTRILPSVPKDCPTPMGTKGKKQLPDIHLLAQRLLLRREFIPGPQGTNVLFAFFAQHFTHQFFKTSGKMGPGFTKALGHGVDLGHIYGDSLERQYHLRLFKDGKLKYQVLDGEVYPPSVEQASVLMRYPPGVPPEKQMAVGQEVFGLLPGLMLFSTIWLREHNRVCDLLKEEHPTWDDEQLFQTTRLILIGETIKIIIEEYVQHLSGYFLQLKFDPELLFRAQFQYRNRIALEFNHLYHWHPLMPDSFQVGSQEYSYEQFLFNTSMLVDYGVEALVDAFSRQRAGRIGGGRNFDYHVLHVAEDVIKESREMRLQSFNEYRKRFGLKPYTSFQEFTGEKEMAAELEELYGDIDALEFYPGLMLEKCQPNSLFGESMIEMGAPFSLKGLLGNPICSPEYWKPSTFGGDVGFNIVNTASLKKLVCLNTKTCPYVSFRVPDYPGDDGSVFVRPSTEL
Put plainly: Inhibition of COX in RBL1 cells assessed as reduction in PGE2/D2 production using A23187-induced arachidonic acid as substrate preincubated for 2 hrs followed by A23187 addition measured after 15 mins by LC-MS/MS analysis. Type of data set: cell-based.

Data set [2] is described as follows: n-Octanol-aqueous buffer distribution coefficient, log D of the compound at pH 7.4 by LC-MS method. Type of data set: physicochemical.
A short description of data set [3]: Effective permeability of the compound by PAMPA. Type of data set: ADME. The note with it: read-out: Peff. Put shortly:
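PAMPA run externally; effective permeability reported together with membrane retention and log apparent permeability coefficient.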
On the technique in general: The PAMPA barrier holds no transporters, so it reflects passive diffusion.

Data set [4] in a line: Dissociation constant, pKa of the compound by capillary electrophoresis method. Type of data set: physicochemical.
A short description of data set [5]: Effective permeability of the compound assessed as membrane retention by PAMPA relative to control. Type of data set: ADME.

Broadly, the IC50 is the concentration that gives 50% inhibition. In the case of `CC(C)Cc1ccc(C2CC(O)=CC2=O)cc1` (centres undefined), the half-maximal inhibitory concentration (IC50) is over 100 µM in data set [1] and 28.1 µM on Cyclooxygenase.
`CC(C)Cc1ccc(C(C)C(=O)O)cc1` (centres undefined) [IBUPROFEN]: the IC50 in data set [1] was over 100 µM.
The term logD denotes lipophilicity at a set pH, counting ionised and neutral species. Low values mean lower lipophilicity, high ones higher lipophilicity. One may read the pKa as the negative logarithm of the acid dissociation constant. A high value points to a weaker acid or stronger base. In data set [2], `[O-][S+]1CC(O)(CCc2ccccc2)C1` (centres undefined) registered a logD of 1.22. The Papp in data set [3] stood at 6.23 ×10⁻⁶ cm/s. Further, the pKa in data set [4] is over 12. Further, the R% in data set [5] was found to be 10%.
Consider `CC(C)Cc1ccc(C(C)C2(O)CSC2)cc1` (centres undefined), for which the IC50 in data set [1] was 7.6 µM; at Cyclooxygenase, over 100 µM.
Consider `CC(C)Cc1ccc(C(C)C2(O)CS(=O)(=O)C2)cc1` (centres undefined), for which the 50% inhibitory concentration (IC50) in data set [1] is 20.2 µM; on Cyclooxygenase, 14.6 µM.
On to `CC(C)Cc1ccc(C(C)C2(O)C[S+]([O-])C2)cc1` (centres undefined), for which the concentration for half-maximal inhibition (IC50) in data set [1] came to 11.7 µM; at Cyclooxygenase, 17.4 µM.
In the same order, the values of `CC(C)Cc1ccc(C(C)C2(O)COC2)cc1` (centres undefined) are 8.4 µM and 34.1 µM.
For `CC(C)Cc1ccc(C(C)c2nnn[nH]2)cc1` (centres undefined), the results for the half-maximal inhibitory concentration (IC50) (in data set [1]; at Cyclooxygenase) were over 100 µM and 31.8 µM, respectively.
`O=S1(=O)CC(O)(CCc2ccccc2)C1`: the pH-dependent lipophilicity (logD) in data set [2] was determined as 1.24. The Papp in data set [3] came to 12.2 ×10⁻⁶ cm/s. In addition, the pKa in data set [4] was found to be 9.31. The R% in data set [5] is recorded as 10.7%.
Consider `OC1(CCc2ccccc2)COC1`, for which the logD in data set [2] is 2.07. Also, the Papp in data set [3] turned out to be 8.27 ×10⁻⁶ cm/s. The compound also came in with a pKa in data set [4] of over 12. Moreover, the R% in data set [5] was -11.9%.
For the compound `OC1(CCc2ccccc2)CSC1`, the log distribution coefficient (logD) in data set [2] turned out to be 2.99. Also, the Papp in data set [3] came to 13.2 ×10⁻⁶ cm/s. Moreover, the pKa in data set [4] was over 12. Further, in data set [5], the R% amounted to 11.4%.
